Experiments:
[1] = target: Mitogen-activated protein kinase 14 (Homo sapiens, UniProt Q16539); assay: Inhibition of p38alpha phosphorylation in human TNFalpha-stimulated U937 cells treated 1 hr before by ELISA; assay type: cell-based, U-937
Summary of the method: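 U937 human leukemic monocytes were pre-treated with compound across a dose range for one hour, then stimulated with TNFα. Phospho-p38α was quantified by ELISA, and IC50 was taken from the dose-response.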

Homo sapiens [2] = species on record: Homo sapiens; assay: Selectivity ratio of IC50 for MKK3 (unknown origin) to IC50 for JNK1 (unknown origin)
Homo sapiens [3] = species on record: Homo sapiens; assay: Selectivity ratio of IC50 for MKK3 (unknown origin) to IC50 for ERK1 (unknown origin)
Homo sapiens [4] = species on record: Homo sapiens; assay: Selectivity ratio of IC50 for MKK3 (unknown origin) to IC50 for JNK2 (unknown origin)
Homo sapiens [5] = species on record: Homo sapiens; assay: Selectivity ratio of IC50 for MKK3 (unknown origin) to IC50 for p38alpha (unknown origin)
Homo sapiens [6] = species on record: Homo sapiens; assay: Selectivity ratio of IC50 for MKK3 (unknown origin) to IC50 for MKK6 (unknown origin)
Homo sapiens [7] = species on record: Homo sapiens; assay: Selectivity ratio of IC50 for MKK3 (unknown origin) to IC50 for ERK2 (unknown origin)
Homo sapiens [8] = species on record: Homo sapiens; assay: Selectivity ratio of IC50 for MKK3 (unknown origin) to IC50 for MLK3 (unknown origin)
Homo sapiens [9] = species on record: Homo sapiens; assay: Selectivity ratio of IC50 for MKK3 (unknown origin) to IC50 for ASK1 (unknown origin)
Homo sapiens [10] = species on record: Homo sapiens; assay: Selectivity ratio of IC50 for MKK3 (unknown origin) to IC50 for MEK2 (unknown origin)
Homo sapiens [11] = species on record: Homo sapiens; assay: Selectivity ratio of IC50 for MKK3 (unknown origin) to IC50 for p38gamma (unknown origin)
[12] = target: T1, Dual specificity mitogen-activated protein kinase kinase 3 (Homo sapiens, UniProt P46734); assay: Inhibition of MKK3 (unknown origin) using [gamma-33P]-ATP after 20 mins by radiometric assay
T1 sequence (P46734 whole entry): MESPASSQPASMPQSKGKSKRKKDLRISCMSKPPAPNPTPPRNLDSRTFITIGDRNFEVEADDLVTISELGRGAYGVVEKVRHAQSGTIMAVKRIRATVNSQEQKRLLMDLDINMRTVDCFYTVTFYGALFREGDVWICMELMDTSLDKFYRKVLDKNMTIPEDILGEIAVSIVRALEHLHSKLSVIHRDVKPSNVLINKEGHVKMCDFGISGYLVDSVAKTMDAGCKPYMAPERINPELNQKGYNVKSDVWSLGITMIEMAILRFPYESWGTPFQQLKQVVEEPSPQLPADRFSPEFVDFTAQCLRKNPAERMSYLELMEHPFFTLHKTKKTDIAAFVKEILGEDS

Homo sapiens [13] = species on record: Homo sapiens; assay: Selectivity ratio of IC50 for MKK3 (unknown origin) to IC50 for MEK1 (unknown origin)
Homo sapiens [14] = species on record: Homo sapiens; assay: Selectivity ratio of IC50 for MKK3 (unknown origin) to IC50 for TAK1 (unknown origin)
[15] = target: T1, Dual specificity mitogen-activated protein kinase kinase 3; assay: Binding affinity to MKK3 (unknown origin) by surface plasmon resonance assay
[16] = target: T2, Dual specificity mitogen-activated protein kinase kinase 6 (Homo sapiens, UniProt P52564); assay: Inhibition of MKK6 (unknown origin) using [gamma-33P]-ATP after 20 mins by radiometric assay
T2 sequence (P52564 whole entry): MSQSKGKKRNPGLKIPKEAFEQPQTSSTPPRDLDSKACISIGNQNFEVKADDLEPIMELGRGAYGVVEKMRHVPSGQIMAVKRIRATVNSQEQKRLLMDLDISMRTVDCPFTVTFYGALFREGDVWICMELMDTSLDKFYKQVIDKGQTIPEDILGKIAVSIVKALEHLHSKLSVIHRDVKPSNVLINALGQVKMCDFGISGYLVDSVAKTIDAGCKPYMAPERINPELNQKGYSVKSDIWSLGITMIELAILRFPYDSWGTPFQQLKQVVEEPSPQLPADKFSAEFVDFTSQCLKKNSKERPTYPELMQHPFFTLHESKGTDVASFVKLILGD

Sequence of Mitogen-activated protein kinase 14 (Q16539 whole entry): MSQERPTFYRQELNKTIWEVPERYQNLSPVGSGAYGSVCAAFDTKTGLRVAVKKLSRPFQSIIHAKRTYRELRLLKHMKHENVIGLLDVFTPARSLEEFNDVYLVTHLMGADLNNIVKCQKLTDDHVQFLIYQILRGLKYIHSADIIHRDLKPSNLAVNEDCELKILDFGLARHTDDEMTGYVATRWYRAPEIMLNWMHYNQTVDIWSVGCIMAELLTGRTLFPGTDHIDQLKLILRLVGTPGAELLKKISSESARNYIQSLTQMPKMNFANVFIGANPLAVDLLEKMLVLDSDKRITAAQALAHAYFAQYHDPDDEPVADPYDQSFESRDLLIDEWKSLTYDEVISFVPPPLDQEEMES

IC50 [1] [nM]	Ratio IC50 (Homo sapiens [2])	Ratio IC50 (Homo sapiens [3])	Ratio IC50 (Homo sapiens [4])	Ratio IC50 (Homo sapiens [5])	Ratio IC50 (Homo sapiens [6])	Ratio IC50 (Homo sapiens [7])	Ratio IC50 (Homo sapiens [8])	Ratio IC50 (Homo sapiens [9])	Ratio IC50 (Homo sapiens [10])	Ratio IC50 (Homo sapiens [11])	IC50 [12] [nM]	Ratio IC50 (Homo sapiens [13])	Ratio IC50 (Homo sapiens [14])	SMILES	Kd [15] [nM]	IC50 [16] [nM]
2700	> 100	> 100	> 100	> 100	< 9	> 100	> 100	> 100	> 100	> 100	4	> 100	> 100	CNc1ccc(-c2ccncc2)nc1C(N)=O		
											4200			NC(=O)c1nc(-c2ccccc2)ccc1N		
											150			NC(=O)c1nc(-c2ccncc2)c2ccccn12		
											30			NC(=O)c1nc(-c2ccncc2)ccc1N		
730	> 100	> 100	> 100	> 100	12	> 100	> 100	> 100	> 100	> 100	4	86	23	NC(=O)c1nc(-c2ccns2)c2ccccn12		

SMILES	IC50 [1] [nM]	Ratio IC50 (Homo sapiens [2])	Ratio IC50 (Homo sapiens [3])	Ratio IC50 (Homo sapiens [4])	Ratio IC50 (Homo sapiens [5])	Ratio IC50 (Homo sapiens [6])	Ratio IC50 (Homo sapiens [7])	Ratio IC50 (Homo sapiens [8])	Ratio IC50 (Homo sapiens [9])	Ratio IC50 (Homo sapiens [10])	Ratio IC50 (Homo sapiens [11])	IC50 [12] [nM]	Ratio IC50 (Homo sapiens [13])	Ratio IC50 (Homo sapiens [14])	Kd [15] [nM]	IC50 [16] [nM]
NC(=O)c1nnc2ccccc2c1N												37000			2000	16000

From ChEMBL document CHEMBL3745714, “Fragment-based drug discovery of potent and selective MKK3/6 inhibitors” (Bioorg Med Chem Lett, 2016)
